Experimental data taken from PMC2837366 (Molecular cancer therapeutics, 2010).
Values belong to the compound of their own block, whether it stands above or below them.

Key:
PH domain of PDPK1 = molecular target: T1, PH domain of PDPK1 (Homo sapiens, UniProt O15530); assay: SPR competitive binding assay, displacement from PtdIns; settings: for binding to the PH domain of PDKP1: at concentrations up to 50 µM
T1 sequence (O15530 459-550 limits assumed): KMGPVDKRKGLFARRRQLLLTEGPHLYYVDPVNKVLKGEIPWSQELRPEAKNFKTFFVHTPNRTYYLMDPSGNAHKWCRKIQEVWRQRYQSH
Outline: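 Binding was measured by SPR on a Biacore 2000 with streptavidin chips carrying biotin-labelled PtdIns(3,4,5)P₃ liposomes. Expressed recombinant human PDPK1 PH domain was competed with increasing test compound concentrations. Ki was the concentration displacing 50% of the PH domain bound to the liposomes without drug. Values are means of 4 determinations.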

PH domain of Akt2 = molecular target: T2, PH domain of Akt2 (Homo sapiens, UniProt P31751); assay: SPR competitive binding assay, displacement from PtdIns
T2 sequence (P31751 5-108 limits assumed): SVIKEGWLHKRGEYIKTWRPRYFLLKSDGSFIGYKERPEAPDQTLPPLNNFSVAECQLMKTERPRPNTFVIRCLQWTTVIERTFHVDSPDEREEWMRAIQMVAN

[1] = tested on: PtdIns-3-K/PDPK1/Akt signaling in PC-3 prostate cells; assay: Reverse phase protein array in PC-3 cells; format: cell-based, human; settings: 0.1 µM, 16 hours, RPPA
Outline: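 PC-3 cells were held in serum-free medium for 8 hr. They were then exposed for 16 hr to test compound at 0.1–10 µM, to wortmannin, or to DMSO vehicle. Lysate protein was analysed by quantitative reverse phase protein array with 74 validated PtdIns-3-K/Akt/PDPK1 pathway antibodies. Values are means of 3 determinations, expressed relative to DMSO control.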

[2] = tested on: BxPC-3 pancreatic, MCF-7 breast or A-549 NSCL cancer xenografts; assay: Antitumor activity, effect of the carbon chain length; format: in vivo, mouse; settings: 200 mg/kg oral gavage twice a day for 10 days; BxPC-3, MCF-7, A-549 xenografts
Outline: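 Female scid mice received about 10⁷ log-phase cells in 0.2 ml PBS subcutaneously in the flank. MCF-7 cells were given in Matrigel, with a 60-day 17-β-estradiol pellet implanted the day before. Mice were stratified into groups of 8 with similar mean tumor volumes. Test compound was given orally in 0.1 ml sesame seed oil; controls received vehicle. Calipers were read twice weekly, with volume = d_short² × d_long ÷ 2. Growth rate over the dosing period was compared with control by Student's t-test. T/C is the treated growth rate as a percent of control.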

[3] = SPR displacement assay, in words

- binding to the PH domain of PDKP1 (PH domain of PDPK1): None of these compounds bound
- binding to the PH domain of Akt (PH domain of Akt2; at concentrations up to 50 µM): None of these compounds bound
SMILES: CN1N=C(N)c2cn([C@@H]3O[C@H](COP(=O)(O)O)[C@@H](O)[C@H]3O)c3ncnc1c23 [triciribine]

- binding to the PH domain of Akt (PH domain of Akt2; [3]): bound very weakly
SMILES: NC1(c2ccc(-c3nc4ccn5c(=O)[nH]nc5c4cc3-c3ccccc3)cc2)CCC1 [MK-2206]

- binding to the PH domain of PDKP1 (PH domain of PDPK1): None of these compounds bound
- binding to the PH domain of Akt (PH domain of Akt2; at concentrations up to 50 µM): None of these compounds bound
SMILES: CCCCCCCCCCCCCCCCCCOCC(COP(=O)([O-])OCC[N+](C)(C)C)OC (stereo not shown) [edelfosine]

- binding to the PH domain of PDPK1 (PH domain of PDPK1; [3]): showed binding
SMILES: CCCCCCCCCCCCCCc1ccc(S(=O)(=O)Nc2nncs2)cc1 [C-14]
- binding to the PH domain of Akt (PH domain of Akt2; [3]): lower, although still appreciable, binding

SMILES: COC[C@H]1OC(=O)c2coc3c2[C@@]1(C)C1=C(C3=O)[C@@H]2CCC(=O)[C@@]2(C)C[C@H]1OC(C)=O [wortmannin, reference compound]
- phospho-Ser241-PDPK1 [1]: reduction
- phospho-Ser473-Akt [1]: completely inhibited
- phospho-Ser657-protein kinase C (PKC) [1]: decreased
- phospho-Thr308-Akt [1]: reduction
- total SGK1 [1]: decreased

SMILES: CCCCCCc1ccc(S(=O)(=O)Nc2nncs2)cc1 [C-6]
- antitumor activity (tumor growth rate) [2]: very little activity

SMILES: CCCCCCCCCCCCCCCCCCc1ccc(S(=O)(=O)Nc2nncs2)cc1 [C-18]
- binding to the PH domain of Akt (PH domain of Akt2; [3]): lower, although still appreciable, binding

SMILES: CCCCc1ccc(S(=O)(=O)Nc2nncs2)cc1 [C-4]
- antitumor activity (tumor growth rate) [2]: very little activity

SMILES: CCCCCCCCc1ccc(S(=O)(=O)Nc2nncs2)cc1 [C-8]
- antitumor activity (tumor growth rate) [2]: less activity

SMILES: CCCCCCCCCCCCCCCCc1ccc(S(=O)(=O)Nc2nncs2)cc1 [C-16]
- binding to the PH domain of Akt (PH domain of Akt2; [3]): lower, although still appreciable, binding

- binding to the PH domain of PDKP1 (PH domain of PDPK1): None of these compounds bound
- binding to the PH domain of Akt (PH domain of Akt2; at concentrations up to 50 µM): None of these compounds bound
SMILES: CCCCCCCCCCCCCCCCCCOP(=O)([O-])OC1CC[N+](C)(C)CC1 [perifosine]
